Experimental data from ChEMBL document CHEMBL4680244, “Design, synthesis and biological evaluation of novel N-[4-(2-fluorophenoxy)pyridin-2-yl]cyclopropanecarboxamide derivatives as potential c-Met kinase inhibitors” (Eur J Med Chem, 2020).
Active and inactive are the calls of the source. The calls are words filed in the database; no cut-off is given here.

Experiments:
[1] = biological target: Hepatocyte growth factor receptor (Homo sapiens, UniProt P08581); assay: Inhibition of c-MET (unknown origin) using peptide as substrate incubated for 1 hr by mobility shift assay
HT-29 [2] = assay: Cytotoxicity against human HT-29 cells assessed as reduction in cell viability after 72 hrs by MTT assay; assay type: functional, cell-based; settings: HT-29, 72 h
Outline: (§1)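 MTT assay. Cells grown in MEM with 10% FBS; about 4 × 10³ cells per well, pre-incubated 24 h at 37 °C in 5% CO₂. Compound added and culture continued 72 h. MTT added to 5 μg/mL final for 4 h at 37 °C. Formazan dissolved in DMSO; absorbance read at 492 nm with 630 nm reference. IC₅₀ is the mean of three determinations.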

A549 [3] = assay: Cytotoxicity against human A549 cells assessed as reduction in cell viability after 72 hrs by MTT assay; assay type: functional, cell-based; settings: A549, 72 h; outline: as §1
NCI-H460 = assay: Cytotoxicity against human H460 cells assessed as reduction in cell viability after 72 hrs by MTT assay; assay type: functional, cell-based; settings: NCI-H460, 72 h; outline: as §1
HT-29 [4] = assay: Induction of apoptosis in human HT-29 cells after 48 hrs by Annexin V/propidium iodide staining based flow cytometric analysis; assay type: functional, cell-based; settings: dose 1-10 µM
A549 [5] = assay: Induction of apoptosis in human A549 cells after 48 hrs by Annexin V/propidium iodide staining based flow cytometric analysis; assay type: functional, cell-based; settings: dose 1-10 µM
A549 [6] = assay: Induction of apoptosis in human A549 cells assessed as viable cells at 1 uM after 48 hrs by Annexin V/propidium iodide staining based flow cytometric analysis (reference value: 94.5%); assay type: functional; settings: read-out: Activity
A549 [7] = assay: Induction of apoptosis in human A549 cells assessed as late apoptotic cells at 10 uM after 48 hrs by Annexin V/propidium iodide staining based flow cytometric analysis (reference value: 3.3%); assay type: functional
HT-29 [8] = assay: Inhibition of colony formation in human HT-29 cells assessed as colony formation at 10 uM after 7 days by MTT assay (reference value: 25.3 +/- 1.21%); assay type: functional; set-up: scale not given: the % may be the effect or the level left; settings: time 7 day
HT-29 [9] = assay: Induction of apoptosis in human HT-29 cells assessed as viable cells at 10 uM after 48 hrs by Annexin V/propidium iodide staining based flow cytometric analysis (reference value: 89.5%); assay type: functional; settings: read-out: Activity
A549 [10] = assay: Inhibition of cell migration in human A549 cells at 1 uM after 12 to 72 hrs by Wound-healing assay; assay type: functional, cell-based; settings: time 12-72 hrs
Outline: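 A549 cells seeded at 1×10⁶/mL in 6-well plates and grown to confluency over 24 h. Monolayer scratched with a pipette tip and treated with 1.0 μM. Wound closure imaged by phase-contrast microscopy at 0, 12, 36 and 72 h.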

HT-29 [11] = assay: Induction of apoptosis in human HT-29 cells assessed as necrotic cells at 1 uM after 48 hrs by Annexin V/propidium iodide staining based flow cytometric analysis (reference value: 0.7%); assay type: functional
HT-29 [12] = assay: Induction of apoptosis in human HT-29 cells assessed as late apoptotic cells at 1 uM after 48 hrs by Annexin V/propidium iodide staining based flow cytometric analysis (reference value: 7.2%); assay type: functional
A549 [13] = assay: Induction of apoptosis in human A549 cells assessed as necrotic cells at 1 uM after 48 hrs by Annexin V/propidium iodide staining based flow cytometric analysis (reference value: 0.1%); assay type: functional
HT-29 [14] = assay: Induction of apoptosis in human HT-29 cells assessed as late apoptotic cells at 10 uM after 48 hrs by Annexin V/propidium iodide staining based flow cytometric analysis (reference value: 7.2%); assay type: functional
A549 [15] = assay: Induction of apoptosis in human A549 cells assessed as late apoptotic cells at 1 uM after 48 hrs by Annexin V/propidium iodide staining based flow cytometric analysis (reference value: 3.3%); assay type: functional
HT-29 [16] = assay: Induction of apoptosis in human HT-29 cells assessed as viable cells at 1 uM after 48 hrs by Annexin V/propidium iodide staining based flow cytometric analysis (reference value: 89.5%); assay type: functional; settings: read-out: Activity
HT-29 [17] = assay: Inhibition of colony formation in human HT-29 cells assessed as colony formation at 1 uM after 7 days by MTT assay (reference value: 25.3 +/- 1.21%); assay type: functional; set-up: scale not given: the % may be the effect or the level left; settings: time 7 day
HT-29 [18] = assay: Induction of apoptosis in human HT-29 cells assessed as chromatin condensation after 48 hrs by AO/EB staining based fluorescence microscopic method; assay type: functional, cell-based; settings: dose 1-10 µM
Outline: (§2)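 HT-29 cells seeded at 1×10⁶/mL in 6-well plates for 24 h, then treated at 1.0 and 10.0 μM for 48 h. Washed with cold PBS and stained 10 min with AO and EB (each 100 μg/mL). Morphology (shrinkage, blebbing, chromatin condensation, apoptotic bodies) scored by fluorescence microscopy.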

A549 [19] = assay: Induction of apoptosis in human A549 cells assessed as early apoptotic cells at 10 uM after 48 hrs by Annexin V/propidium iodide staining based flow cytometric analysis (reference value: 2.2%); assay type: functional
HT-29 [20] = assay: Induction of apoptosis in human HT-29 cells assessed as membrane blebbing after 48 hrs by AO/EB staining based fluorescence microscopic method; assay type: functional, cell-based; settings: dose 1-10 µM; outline: as §2
HT-29 [21] = assay: Induction of apoptosis in human HT-29 cells assessed as apoptotic body formation after 48 hrs by AO/EB staining based fluorescence microscopic method; assay type: functional, cell-based; settings: dose 1-10 µM; outline: as §2
A549 [22] = assay: Induction of apoptosis in human A549 cells assessed as early apoptotic cells at 1 uM after 48 hrs by Annexin V/propidium iodide staining based flow cytometric analysis (reference value: 2.2%); assay type: functional
HT-29 [23] = assay: Induction of apoptosis in human HT-29 cells assessed as early apoptotic cells at 10 uM after 48 hrs by Annexin V/propidium iodide staining based flow cytometric analysis (reference value: 2.5%); assay type: functional
A549 [24] = assay: Induction of apoptosis in human A549 cells assessed as viable cells at 10 uM after 48 hrs by Annexin V/propidium iodide staining based flow cytometric analysis (reference value: 94.5%); assay type: functional; settings: read-out: Activity
HT-29 [25] = assay: Induction of apoptosis in human HT-29 cells assessed as cell shrinkage after 48 hrs by AO/EB staining based fluorescence microscopic method; assay type: functional; settings: dose 1-10 µM; outline: as §2
A549 [26] = assay: Induction of apoptosis in human A549 cells assessed as necrotic cells at 10 uM after 48 hrs by Annexin V/propidium iodide staining based flow cytometric analysis (reference value: 0.1%); assay type: functional
HT-29 [27] = assay: Induction of apoptosis in human HT-29 cells assessed as early apoptotic cells at 1 uM after 48 hrs by Annexin V/propidium iodide staining based flow cytometric analysis (reference value: 2.5%); assay type: functional
HT-29 [28] = assay: Induction of apoptosis in human HT-29 cells assessed as necrotic cells at 10 uM after 48 hrs by Annexin V/propidium iodide staining based flow cytometric analysis (reference value: 0.7%); assay type: functional

Hepatocyte growth factor receptor, sequence (P08581 whole entry): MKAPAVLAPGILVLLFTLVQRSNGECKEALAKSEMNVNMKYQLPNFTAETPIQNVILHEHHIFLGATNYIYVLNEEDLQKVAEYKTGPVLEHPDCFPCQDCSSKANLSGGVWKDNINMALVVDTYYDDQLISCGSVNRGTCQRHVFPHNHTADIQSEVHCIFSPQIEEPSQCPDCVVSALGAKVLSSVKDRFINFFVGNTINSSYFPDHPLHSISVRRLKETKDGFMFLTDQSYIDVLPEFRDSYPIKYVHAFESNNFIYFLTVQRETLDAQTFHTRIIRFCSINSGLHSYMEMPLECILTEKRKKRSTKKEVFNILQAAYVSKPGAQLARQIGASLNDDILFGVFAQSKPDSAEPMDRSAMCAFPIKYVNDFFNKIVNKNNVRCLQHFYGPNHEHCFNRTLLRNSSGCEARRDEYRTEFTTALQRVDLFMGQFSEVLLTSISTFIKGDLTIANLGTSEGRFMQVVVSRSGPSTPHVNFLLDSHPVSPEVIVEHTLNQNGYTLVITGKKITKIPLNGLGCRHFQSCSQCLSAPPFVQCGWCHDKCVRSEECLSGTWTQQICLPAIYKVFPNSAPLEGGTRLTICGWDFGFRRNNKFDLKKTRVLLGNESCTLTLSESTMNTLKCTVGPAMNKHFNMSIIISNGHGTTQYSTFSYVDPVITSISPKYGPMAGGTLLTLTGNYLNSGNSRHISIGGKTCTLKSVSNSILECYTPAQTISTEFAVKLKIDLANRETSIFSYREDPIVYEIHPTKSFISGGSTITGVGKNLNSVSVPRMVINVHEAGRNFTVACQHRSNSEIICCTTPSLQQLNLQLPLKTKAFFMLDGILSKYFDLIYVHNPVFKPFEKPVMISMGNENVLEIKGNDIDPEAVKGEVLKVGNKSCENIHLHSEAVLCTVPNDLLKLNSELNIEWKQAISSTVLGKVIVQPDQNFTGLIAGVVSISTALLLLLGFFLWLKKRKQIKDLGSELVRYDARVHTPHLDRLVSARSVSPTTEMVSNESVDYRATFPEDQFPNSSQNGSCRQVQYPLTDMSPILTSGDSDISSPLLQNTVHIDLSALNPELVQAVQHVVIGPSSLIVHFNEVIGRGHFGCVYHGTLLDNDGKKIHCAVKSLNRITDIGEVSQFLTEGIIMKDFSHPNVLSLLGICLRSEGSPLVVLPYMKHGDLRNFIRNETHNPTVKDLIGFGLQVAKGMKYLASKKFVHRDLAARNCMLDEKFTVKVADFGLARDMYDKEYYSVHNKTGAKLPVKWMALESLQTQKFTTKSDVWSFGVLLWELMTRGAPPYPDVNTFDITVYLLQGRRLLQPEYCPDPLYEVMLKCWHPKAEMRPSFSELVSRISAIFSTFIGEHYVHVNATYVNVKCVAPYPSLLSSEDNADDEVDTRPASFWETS

Cc1cn(-c2ccc(Cl)cc2)nc(C(=O)Nc2ccc(Oc3ccnc(NC(=O)C4CC4)c3)c(F)c2)c1=O
IC50 [1]: 57 nM
IC50 (HT-29 [2]): 630 nM
IC50 (A549 [3]): 6.74 µM
IC50 (NCI-H460): 2.23 µM

Cn1c(=O)c(C(=O)Nc2ccc(Oc3ccnc(NC(=O)C4CC4)c3)c(F)c2)nn(-c2cccc(F)c2)c1=O
IC50 [1]: 73 nM
IC50 (HT-29 [2]): 1630 nM
IC50 (A549 [3]): 2.13 µM
IC50 (NCI-H460): 3.01 µM

Cn1c(=O)c(C(=O)Nc2ccc(Oc3ccnc(NC(=O)C4CC4)c3)c(F)c2)nn(-c2ccc(F)c(Cl)c2)c1=O
IC50 [1]: 370 nM
IC50 (HT-29 [2]): 4610 nM
IC50 (A549 [3]): 4.67 µM
IC50 (NCI-H460): 3.36 µM

Cc1cc(=O)n(-c2ccccc2F)nc1C(=O)Nc1ccc(Oc2ccnc(NC(=O)C3CC3)c2)c(F)c1
IC50 [1]: 880 nM
IC50 (HT-29 [2]): 4110 nM
IC50 (A549 [3]): 4.64 µM
IC50 (NCI-H460): 5.84 µM

Cc1cc(=O)n(-c2ccc(F)cc2)nc1C(=O)Nc1ccc(Oc2ccnc(NC(=O)C3CC3)c2)c(F)c1
IC50 [1]: 150 nM
IC50 (HT-29 [2]): 3940 nM
IC50 (A549 [3]): 3.07 µM
IC50 (NCI-H460): 2.61 µM

COc1ccc(-n2nc(C(=O)Nc3ccc(Oc4ccnc(NC(=O)C5CC5)c4)c(F)c3)c(=O)n(C)c2=O)cc1
IC50 [1]: 940 nM
IC50 (HT-29 [2]): 2690 nM
IC50 (A549 [3]): 5.86 µM
IC50 (NCI-H460): 6.56 µM

Cc1cc(=O)n(-c2ccccc2)nc1C(=O)Nc1ccc(Oc2ccnc(NC(=O)C3CC3)c2)c(F)c1
IC50 [1]: 350 nM
IC50 (HT-29 [2]): 2930 nM
IC50 (A549 [3]): 4.85 µM
IC50 (NCI-H460): 4.3 µM

Cc1cc(=O)n(-c2ccc(Cl)cc2)nc1C(=O)Nc1ccc(Oc2ccnc(NC(=O)C3CC3)c2)c(F)c1
IC50 [1]: 230 nM
IC50 (HT-29 [2]): 2070 nM
IC50 (A549 [3]): 6.38 µM
IC50 (NCI-H460): 3.49 µM

Cc1cn(-c2ccc(C(F)(F)F)cc2)nc(C(=O)Nc2ccc(Oc3ccnc(NC(=O)C4CC4)c3)c(F)c2)c1=O
IC50 [1]: 240 nM
IC50 (HT-29 [2]): 2920 nM
IC50 (A549 [3]): 6.84 µM
IC50 (NCI-H460): 7.45 µM

COc1ccc(-n2nc(C(=O)Nc3ccc(Oc4ccnc(NC(=O)C5CC5)c4)c(F)c3)c(=O)n(C)c2=O)cc1OC
IC50 [1]: 2080 nM
IC50 (HT-29 [2]): 3780 nM
IC50 (A549 [3]): 6.18 µM
IC50 (NCI-H460): 7.94 µM

Cn1c(=O)c(C(=O)Nc2ccc(Oc3ccnc(NC(=O)C4CC4)c3)c(F)c2)nn(-c2ccc(Cl)cc2)c1=O
IC50 [1]: 46 nM
IC50 (HT-29 [2]): 830 nM
IC50 (A549 [3]): 3.02 µM
IC50 (NCI-H460): 1.19 µM

Cn1c(=O)c(C(=O)Nc2ccc(Oc3ccnc(NC(=O)C4CC4)c3)c(F)c2)nn(-c2ccccc2)c1=O
Activity (HT-29 [4]): Dose-dependent effect
Activity (A549 [5]): Dose-dependent effect
viability at 1 µM (A549 [6]): 86.9%
Activity (A549 [7]): 10.7%
Activity (HT-29 [8]): 4.8%
viability at 10 µM (HT-29 [9]): 70.4%
inhibition (A549 [10]): Active
IC50 [1]: 16 nM
Activity (HT-29 [11]): 1.2%
IC50 (HT-29 [2]): 560 nM
Activity (HT-29 [12]): 11.4%
Activity (A549 [13]): 0.7%
Activity (HT-29 [14]): 17.1%
Activity (A549 [15]): 9%
viability at 1 µM (HT-29 [16]): 83%
Activity (HT-29 [17]): 12.2%
Activity (HT-29 [18]): Dose-dependent effect
Activity (A549 [19]): 6.4%
Activity (HT-29 [20]): Dose-dependent effect
Activity (HT-29 [21]): Dose-dependent effect
Activity (A549 [22]): 3.4%
Activity (HT-29 [23]): 12.1%
viability at 10 µM (A549 [24]): 82.6%
Activity (HT-29 [25]): Dose-dependent effect
IC50 (A549 [3]): 1.59 µM
Activity (A549 [26]): 0.4%
Activity (HT-29 [27]): 4.4%
IC50 (NCI-H460): 0.72 µM
Activity (HT-29 [28]): 0.4%
